Assay [1] addresses T1, Tyrosine-protein phosphatase non-receptor type 11 (Homo sapiens) (UniProt Q06124).
T1 sequence (whole entry): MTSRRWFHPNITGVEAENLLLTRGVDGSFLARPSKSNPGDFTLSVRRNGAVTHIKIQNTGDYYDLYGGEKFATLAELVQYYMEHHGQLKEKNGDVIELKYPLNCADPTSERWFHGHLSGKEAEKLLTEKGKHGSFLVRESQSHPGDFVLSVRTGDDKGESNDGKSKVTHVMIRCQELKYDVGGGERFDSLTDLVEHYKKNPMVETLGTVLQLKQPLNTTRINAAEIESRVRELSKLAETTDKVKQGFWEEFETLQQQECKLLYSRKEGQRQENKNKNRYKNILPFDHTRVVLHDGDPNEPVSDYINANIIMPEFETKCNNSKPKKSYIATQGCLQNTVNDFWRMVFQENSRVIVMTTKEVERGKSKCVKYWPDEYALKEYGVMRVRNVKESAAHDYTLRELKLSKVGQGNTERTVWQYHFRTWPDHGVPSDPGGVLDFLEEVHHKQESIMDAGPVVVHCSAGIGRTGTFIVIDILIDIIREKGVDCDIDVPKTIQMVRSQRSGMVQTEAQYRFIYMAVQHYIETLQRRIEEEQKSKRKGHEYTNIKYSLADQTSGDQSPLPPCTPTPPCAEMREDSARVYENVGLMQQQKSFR
Nature of the assay: Inhibition of SHP2 dephosphorylation activity in human NCI-H1975 cells assessed as increase in paxillin (pY118) phosphorylation at 2 uM after 60 mins by immunoblot analysis. The format is cell-based. More on the design: Activity: scale not given: the % may be the effect or the level left. The essentials: (§1)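 H1975 cells serum-starved overnight, treated with vehicle or compound for 3 h, then left unstimulated or stimulated with 5 ng/mL EGF for 60 min. Lysates resolved by SDS-PAGE and immunoblotted for paxillin pY118 and phospho-Erk1/2.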

Assay [2] has as its target T1, Tyrosine-protein phosphatase non-receptor type 11 (Homo sapiens). Nature of the assay: Inhibition of SHP2 in human NCI-H1975 cells assessed as reduction in EGF-induced Erk1/2 phosphorylation at 2 uM after 60 mins by immunoblot analysis. The format is cell-based. In short, it runs like this: as §1
The target of assay [3] is T2, Tyrosine-protein phosphatase non-receptor type 11 (Homo sapiens, UniProt Q06124).
T2 sequence (Q06124 whole entry): T1 sequence (whole entry)
The experiment in a line: Inhibition of SHP2 (unknown origin) using p-nitrophenyl phosphate substrate by microplate spectrophotometry.

For assay [4], the species on record is Mus musculus. Nature of the assay: Anticancer activity against mouse 32D cells bearing KITD814V mutant assessed as ligand dependent growth inhibition at 5 uM measured after 6 hrs. It counts as functional, cell-based. The settings on record: in the assay text read “ligand independent” for “ligand dependent”. The essentials:
(§2)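 32D myeloid cells retrovirally transduced with WT KIT or KITD814V and sorted on EGFP. Starved 6–8 h in IMDM/0.2% BSA without serum or growth factors. Plated at 5×10^4 cells in triplicate in IMDM/10% FBS, with 10 ng/mL IL-3 for WT KIT and no growth factors for KITD814V, ± inhibitor. Cultured 48 h, pulsed 6 h with 1.0 μCi [3H]thymidine, CPM counted. Four independent experiments.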

For assay [5], the species on record is Mus musculus. Nature of the assay: Anticancer activity against mouse 32D cells bearing wild-type KIT assessed as ligand dependent growth inhibition at 1 to 5 uM measured after 6 hrs. The format is functional, cell-based. The essentials: as §2
Assay [6] relates to Bone marrow cell. The experiment in a line: Reduction in growth of C57BL/6 mouse Bone marrow cell bearing KITD814V mutant at 5 uM after 6 hrs. It counts as functional, cell-based.
The target in assay [7] is T1, Tyrosine-protein phosphatase non-receptor type 11 (Homo sapiens). The experiment in a line: Inhibition of SHP2 dephosphorylation activity in human NCI-H1975 cells assessed as increase in paxillin (pY118) phosphorylation after 60 mins by immunoblot analysis. The format is cell-based. The essentials: as §1
(In general: A western blot detects proteins with antibodies after separation by electrophoresis.)

For assay [8] the target is unchanged. Nature of the assay: Inhibition of SHP2 in human NCI-H1975 cells assessed as reduction in EGF-induced Erk1/2 phosphorylation after 60 mins by immunoblot analysis. The format is cell-based. In short, it runs like this:
as §1

The species named for assay [9] is Mus musculus. The experiment in a line: Anticancer activity against mouse 32D cells bearing KITD814V mutant assessed as ligand dependent growth inhibition at 1 uM measured after 6 hrs. The format is functional, cell-based. The settings on record: in the assay text read “ligand independent” for “ligand dependent”. The essentials: as §2
The target in assay [10] is T1, Tyrosine-protein phosphatase non-receptor type 11 (Homo sapiens). Nature of the assay: Inhibition of SHP2 in human SKBR3 cells assessed as inhibition of total Akt phosphorylation level at 1 to 10 uM measured after 4 days by matrigel assay. It counts as cell-based. The settings on record: SK-BR-3. The essentials:
(§3)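 SKBR3 cells grown in Matrigel with vehicle or compound (1 to 10 μM), three dishes per condition. After 4 days cells recovered from Matrigel and lysed in PLC buffer with protease inhibitors. Total and phospho Erk1/2 and Akt detected by SDS-PAGE immunoblot.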

In assay [11] the target is Mast/stem cell growth factor receptor Kit (Homo sapiens) (UniProt P10721). Nature of the assay: Inhibition of KIT D814V mutant (unknown origin) expressed in serum starved mouse 32D cells assessed as inhibition of Akt activation at 1 to 5 uM measured after 2 hrs by immunoblot analysis. The format is cell-based. In short, it runs like this: (§4)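 Sorted 32D cells expressing WT KIT or KITD814V, starved of serum and growth factors for 6 h. Treated with compound for 2 h, then lysed in NP-40 buffer with phosphatase and protease inhibitors. Equal protein amounts immunoblotted for phospho and total Akt and Erk1/2, ECL detection. Two independent experiments.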
Sequence of Mast/stem cell growth factor receptor Kit (Homo sapiens) (P10721 whole entry): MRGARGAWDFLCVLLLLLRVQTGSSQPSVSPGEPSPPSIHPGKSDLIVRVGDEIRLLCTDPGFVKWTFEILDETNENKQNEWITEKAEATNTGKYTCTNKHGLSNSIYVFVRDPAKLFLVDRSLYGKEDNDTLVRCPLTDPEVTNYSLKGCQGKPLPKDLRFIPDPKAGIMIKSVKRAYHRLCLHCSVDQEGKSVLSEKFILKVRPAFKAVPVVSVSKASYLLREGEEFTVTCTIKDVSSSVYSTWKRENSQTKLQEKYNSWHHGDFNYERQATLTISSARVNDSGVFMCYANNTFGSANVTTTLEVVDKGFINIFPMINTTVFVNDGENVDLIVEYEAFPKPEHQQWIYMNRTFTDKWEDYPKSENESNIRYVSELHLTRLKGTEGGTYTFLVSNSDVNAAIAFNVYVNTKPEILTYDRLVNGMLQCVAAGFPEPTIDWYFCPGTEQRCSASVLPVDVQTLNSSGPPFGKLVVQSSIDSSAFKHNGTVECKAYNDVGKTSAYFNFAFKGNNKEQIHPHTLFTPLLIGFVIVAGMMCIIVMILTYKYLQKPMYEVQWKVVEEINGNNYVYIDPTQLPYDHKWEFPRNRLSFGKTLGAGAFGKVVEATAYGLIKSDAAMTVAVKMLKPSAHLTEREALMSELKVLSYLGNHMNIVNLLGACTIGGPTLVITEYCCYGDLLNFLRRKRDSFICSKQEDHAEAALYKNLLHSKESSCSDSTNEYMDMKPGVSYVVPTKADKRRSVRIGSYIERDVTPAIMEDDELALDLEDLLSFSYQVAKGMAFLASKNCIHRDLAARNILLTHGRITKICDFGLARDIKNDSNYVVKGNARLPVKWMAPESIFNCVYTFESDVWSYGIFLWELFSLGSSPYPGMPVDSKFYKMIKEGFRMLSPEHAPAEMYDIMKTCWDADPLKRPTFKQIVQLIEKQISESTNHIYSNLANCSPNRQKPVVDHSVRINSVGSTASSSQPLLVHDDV

Assay [12] has as its system Bone marrow cell. The experiment in a line: Reduction in growth of C57BL/6 mouse Bone marrow cell bearing KITD814V mutant at 1 uM after 6 hrs. It counts as functional, cell-based.
Assay [13] concerns the target T1, Tyrosine-protein phosphatase non-receptor type 11 (Homo sapiens). Nature of the assay: Inhibition of SHP2 in human NCI-H1975 cells assessed as reduction in EGF-induced Erk1/2 phosphorylation after 60 mins by immunoblot analysis in presence of SHP2 siRNA. It counts as cell-based. In short, it runs like this: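 H1975 cells transfected with SHP2 or scrambled siRNA using Lipofectamine 2000 for 6 h, then recovered in RPMI1640 with 10% FBS. Serum-starved overnight, treated with compound for 3 h, stimulated with 5 ng/mL EGF for 60 min. Phospho-Erk1/2 measured by immunoblot.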

Assay [14] relates to NCI-H1975. The experiment in a line: Anticancer activity against human NCI-H1975 cells after 2 days by MTT assay. The format is functional, cell-based. In short, it runs like this: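 H1975 NSCLC cells in RPMI-1640 with 10% FBS at 37 °C, 5% CO2. 3×10^3 cells/well, treated 2 days in RPMI-1640 with 0.5% FBS. MTT at 50 μg/mL for 3–4 h, formazan dissolved in DMSO, OD read at 540 nm. Media-only wells used for background. IC50 from dose–response.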
(In general: Tetrazolium assays rely on reduction of a dye to a coloured formazan, in cell work by metabolically active cells.)

The target of assay [15] is Mast/stem cell growth factor receptor Kit (Homo sapiens) (UniProt P10721). Nature of the assay: Effect on wild type KIT (unknown origin) expressed in serum starved mouse 32D cells assessed as effect on Erk1/2 activation at 1 to 5 uM measured after 2 hrs by immunoblot analysis. It counts as cell-based. In short, it runs like this: as §4
The target of assay [16] is Receptor-type tyrosine-protein phosphatase epsilon (Homo sapiens, UniProt P23469). The experiment in a line: Inhibition of PTPepsilon (unknown origin).
Sequence of Receptor-type tyrosine-protein phosphatase epsilon (P23469 whole entry): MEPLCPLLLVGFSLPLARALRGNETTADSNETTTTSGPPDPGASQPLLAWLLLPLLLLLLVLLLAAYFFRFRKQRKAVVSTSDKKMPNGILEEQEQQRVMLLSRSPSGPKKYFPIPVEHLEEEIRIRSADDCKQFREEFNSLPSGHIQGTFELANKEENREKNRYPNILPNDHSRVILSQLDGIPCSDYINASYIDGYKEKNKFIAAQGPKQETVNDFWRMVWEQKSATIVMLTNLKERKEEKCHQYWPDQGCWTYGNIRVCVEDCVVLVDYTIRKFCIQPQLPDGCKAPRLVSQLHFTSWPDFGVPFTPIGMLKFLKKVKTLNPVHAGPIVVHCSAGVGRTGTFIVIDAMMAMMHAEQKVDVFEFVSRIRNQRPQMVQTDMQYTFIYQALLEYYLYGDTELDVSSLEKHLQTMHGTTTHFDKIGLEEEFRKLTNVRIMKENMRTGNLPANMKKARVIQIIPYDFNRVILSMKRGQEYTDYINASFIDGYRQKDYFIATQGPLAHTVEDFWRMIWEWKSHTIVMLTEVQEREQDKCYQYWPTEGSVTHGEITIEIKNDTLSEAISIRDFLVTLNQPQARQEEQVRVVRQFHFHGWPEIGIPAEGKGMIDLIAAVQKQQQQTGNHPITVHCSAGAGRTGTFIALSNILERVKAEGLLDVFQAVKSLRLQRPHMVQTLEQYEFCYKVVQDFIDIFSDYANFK
The test system of another assay is SK-BR-3. The experiment in a line: Anticancer activity against human SKBR3 cells assessed as growth inhibition at 3 uM measured within 24 hrs by matrigel assay. The format is functional, cell-based. In short, it runs like this: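 About 300000 SKBR3 cells seeded into 150 μL growth factor reduced Matrigel. Three dishes per condition received medium containing DMSO vehicle or compound. Colonies imaged every 24 h under a stereo microscope. Cross-sectional area of individual colonies measured from the images.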

Assay [17] concerns the target Mast/stem cell growth factor receptor Kit (Homo sapiens) (UniProt P10721). The experiment in a line: Inhibition of KIT D814V mutant (unknown origin) expressed in serum starved mouse 32D cells assessed as inhibition of total Erk1/2 activation at 1 to 5 uM measured after 2 hrs by immunoblot analysis. It counts as cell-based. The essentials: as §4
Assay [18] has the same target. Nature of the assay: Effect on wild type KIT (unknown origin) expressed in serum starved mouse 32D cells assessed as effect on Akt activation at 1 to 5 uM measured after 2 hrs by immunoblot analysis. It counts as cell-based. In short, it runs like this: as §4
Assay [19] addresses Receptor-type tyrosine-protein phosphatase alpha (Homo sapiens, UniProt P18433). Nature of the assay: Inhibition of PTPalpha (unknown origin).
Assay [20] concerns NCI-H1975. Nature of the assay: Effect on PMA-induced Erk1/2 phosphorylation in human NCI-H1975 cells at 0.5 to 2 uM after 30 mins by immunoblot analysis. The format is functional, cell-based.
The target in assay [21] is T1, Tyrosine-protein phosphatase non-receptor type 11 (Homo sapiens). Nature of the assay: Inhibition of SHP2 in human SKBR3 cells assessed as inhibition of total Erk1/2 phosphorylation level at 1 to 10 uM measured after 4 days by matrigel assay. The format is cell-based. Particulars: SK-BR-3. In short, it runs like this:
as §3

Calls of active or inactive are those of the source. The rule behind the calls is not given here.

Sequence of Receptor-type tyrosine-protein phosphatase alpha (P18433 whole entry): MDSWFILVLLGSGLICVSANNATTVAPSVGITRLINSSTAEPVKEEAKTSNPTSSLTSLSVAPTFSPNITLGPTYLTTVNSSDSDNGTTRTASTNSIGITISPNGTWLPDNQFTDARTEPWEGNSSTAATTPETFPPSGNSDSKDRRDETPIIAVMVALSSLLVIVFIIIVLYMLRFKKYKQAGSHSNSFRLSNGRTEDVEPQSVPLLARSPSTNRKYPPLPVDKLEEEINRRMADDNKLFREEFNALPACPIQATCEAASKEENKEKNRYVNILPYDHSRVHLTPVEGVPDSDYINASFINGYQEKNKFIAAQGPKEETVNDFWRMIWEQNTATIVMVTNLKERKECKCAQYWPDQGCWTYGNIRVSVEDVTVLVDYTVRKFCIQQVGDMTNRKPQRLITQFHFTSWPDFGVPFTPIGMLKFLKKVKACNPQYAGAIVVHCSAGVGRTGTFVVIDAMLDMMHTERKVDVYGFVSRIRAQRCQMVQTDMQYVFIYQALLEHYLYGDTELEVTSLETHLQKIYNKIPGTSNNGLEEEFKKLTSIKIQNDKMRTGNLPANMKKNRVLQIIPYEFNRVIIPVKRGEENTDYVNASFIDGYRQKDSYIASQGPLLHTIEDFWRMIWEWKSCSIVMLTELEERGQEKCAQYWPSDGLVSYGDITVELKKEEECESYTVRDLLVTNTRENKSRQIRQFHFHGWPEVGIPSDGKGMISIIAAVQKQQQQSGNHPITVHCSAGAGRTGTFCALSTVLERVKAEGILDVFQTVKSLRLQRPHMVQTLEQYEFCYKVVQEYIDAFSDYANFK

A word on the inhibition: it is the drop in the measured response relative to a control, in per cent. Turning to `Cn1c(-c2cccc(NC(=O)C(=O)O)c2)c(I)c2cc(C(=O)O)c(O)cc21`, the inhibition result in assay [1] and in assay [2] was “inactive” each time.

What is called IC50 is the concentration that inhibits the measured activity by half. As to `CCCN(CC1CC1)C(=O)CCC(=O)Nc1cccc(-c2c(I)c3cc(C(=O)O)c(O)cc3n2C)c1`, the IC50 in assay [3] was greater than 20 µM.

Regarding `Cn1c(-c2ccccc2)c(-c2cn(CCC(=O)Nc3ccc(-c4ccccc4)cc3)nn2)c2cc(C(=O)O)c(O)cc21`, in the assay listed under Mus musculus [4], the inhibition entry was “Active”. In the assay filed under Mus musculus [5], the inhibition result is “inactive”.

Turning to `Cn1c(-c2cccc(NC(=O)C(=O)Nc3ccc(-c4ccsc4)cc3)c2)c(I)c2cc(C(=O)O)c(O)cc21`, the inhibition result (with Bone marrow cell [6]; in the assay listed under Mus musculus [9]; in assay [10]; in the assay on Bone marrow cell [12]; in the assay with SK-BR-3; in the assay filed under Mus musculus [4]) was “Active” each time. The inhibition result in [21] is “Active”. In addition, in assay [1], the Activity is 30%. The inhibition entry in assay [7] is “Dose-dependent effect”; in [8], “Dose-dependent effect”; in assay [11] it was “Dose-dependent effect”; with NCI-H1975 [14], “Dose-dependent effect”; in assay [2] it was 40%; in assay [17], “Dose-dependent effect”. The inhibition entry (in assay [13]; in assay [15]; in assay [18]; in the assay filed under Mus musculus [5]) was “inactive” in each case. Further, the IC50 in the assay on NCI-H1975 [14] (NCI-H1975, 48 h) was 170 nM; in [16], greater than 20 µM; in [19], greater than 100 µM. In the assay with NCI-H1975 [20], the result was inactive.
